Converted amounts (≈) assume the structure as drawn.
How the values were obtained:
Escherichia coli [1] = test: Antimicrobial activity against Escherichia coli DH10B harboring beta-lactamase KPC-2 T237Y mutant by agar dilution method; type: functional; conditions: K-12 DH10B
Outline: (§1)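 LB agar dilution MICs followed CLSI criteria, with inocula applied by Steers replicator. […] Piperacillin-tazobactam was tested at an 8:1 ratio. Wild-type and mutant blaKPC-2 were carried on pBC SK(+), or wild type on pBR322-catI, in E. coli DH10B.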

Escherichia coli [2] = test: Antimicrobial activity against Escherichia coli DH10B harboring plasmid […] by agar dilution method; type: functional; conditions: K-12 DH10B; outline: as §1
Escherichia coli [3] = test: Antimicrobial activity against Escherichia coli DH10B harboring beta-lactamase KPC-2 T237K mutant by agar dilution method; type: functional; conditions: K-12 DH10B; outline: as §1
Escherichia coli [4] = test: Antimicrobial activity against Escherichia coli DH10B harboring beta-lactamase KPC-2 T237S mutant by agar dilution method; type: functional; conditions: K-12 DH10B; outline: as §1
Escherichia coli [5] = test: Antimicrobial activity against Escherichia coli DH10B harboring beta-lactamase KPC-2 T237C mutant by agar dilution method; type: functional; conditions: K-12 DH10B; outline: as §1
Escherichia coli [6] = test: Antimicrobial activity against Escherichia coli DH10B harboring beta-lactamase KPC-2 T237M mutant by agar dilution method; type: functional; conditions: K-12 DH10B; outline: as §1
Escherichia coli [7] = test: Antimicrobial activity against Escherichia coli DH10B harboring beta-lactamase KPC-2 T237G mutant by agar dilution method; type: functional; conditions: K-12 DH10B; outline: as §1
Escherichia coli [8] = test: Antimicrobial activity against Escherichia coli DH10B harboring beta-lactamase KPC-2 T237A mutant by agar dilution method; type: functional; conditions: K-12 DH10B; outline: as §1
Escherichia coli [9] = test: Antimicrobial activity against Escherichia coli DH10B harboring beta-lactamase KPC-2 T237I mutant by agar dilution method; type: functional; conditions: K-12 DH10B; outline: as §1
Escherichia coli [10] = test: Antimicrobial activity against Escherichia coli DH10B harboring beta-lactamase KPC-2 T237W mutant by agar dilution method; type: functional; conditions: K-12 DH10B; outline: as §1
Escherichia coli [11] = test: Antimicrobial activity against Escherichia coli DH10B harboring beta-lactamase KPC-2 T237P mutant by agar dilution method; type: functional; conditions: K-12 DH10B; outline: as §1
Escherichia coli [12] = test: Antimicrobial activity against Escherichia coli DH10B harboring beta-lactamase KPC-2 T237Q mutant by agar dilution method; type: functional; conditions: K-12 DH10B; outline: as §1
Escherichia coli [13] = test: Antimicrobial activity against Escherichia coli DH10B harboring plasmid pBC SK(+) carrying wild type beta-lactamase KPC-2 by agar dilution method; type: functional; conditions: K-12 DH10B; outline: as §1
Escherichia coli [14] = test: Antimicrobial activity against Escherichia coli DH10B harboring beta-lactamase KPC-2 T237V mutant by agar dilution method; type: functional; conditions: K-12 DH10B; outline: as §1
Escherichia coli [15] = test: Antimicrobial activity against Escherichia coli DH10B harboring beta-lactamase KPC-2 T237R mutant by agar dilution method; type: functional; conditions: K-12 DH10B; outline: as §1
Escherichia coli [16] = test: Antimicrobial activity against Escherichia coli DH10B harboring beta-lactamase KPC-2 T237E mutant by agar dilution method; type: functional; conditions: K-12 DH10B; outline: as §1
Klebsiella pneumoniae [17] = test: Antimicrobial activity against Klebsiella pneumoniae 1534 expressing beta-lactamase KPC-2 by agar dilution method; type: functional
Outline: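 MICs were determined by LB agar dilution following CLSI criteria, with a Steers replicator. […] Piperacillin-tazobactam was kept at an 8:1 ratio.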

Escherichia coli [18] = test: Antimicrobial activity against Escherichia coli DH10B by agar dilution method; type: functional; conditions: K-12 DH10B; outline: as §1
Escherichia coli [19] = test: Antimicrobial activity against Escherichia coli DH10B harboring beta-lactamase KPC-2 T237F mutant by agar dilution method; type: functional; conditions: K-12 DH10B; outline: as §1
Escherichia coli [20] = test: Antimicrobial activity against Escherichia coli DH10B harboring beta-lactamase KPC-2 T237N mutant by agar dilution method; type: functional; conditions: K-12 DH10B; outline: as §1
Escherichia coli [21] = test: Antimicrobial activity against Escherichia coli DH10B harboring plasmid pBR322-catI carrying beta-lactamase KPC-2 by agar dilution method; type: functional; conditions: K-12 DH10B; outline: as §1
Escherichia coli [22] = test: Antimicrobial activity against Escherichia coli DH10B harboring beta-lactamase KPC-2 T237H mutant by agar dilution method; type: functional; conditions: K-12 DH10B; outline: as §1
Escherichia coli [23] = test: Antimicrobial activity against Escherichia coli DH10B harboring beta-lactamase KPC-2 T237L mutant by agar dilution method; type: functional; conditions: K-12 DH10B; outline: as §1
Escherichia coli [24] = test: Antimicrobial activity against Escherichia coli DH10B harboring beta-lactamase KPC-2 T237D mutant by agar dilution method; type: functional; conditions: K-12 DH10B; outline: as §1
Klebsiella pneumoniae [25] = test: Ratio of Kcat/Km for Klebsiella pneumoniae 1534 beta-lactamase KPC-2 T237S mutant by spectrophotometric analysis
Outline: (§2)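 Purified KPC-2 variant enzymes (periplasmic lysate from E. coli, preparative isoelectric focusing). Hydrolysis followed by diode-array spectrophotometry in 10 mM PBS, pH 7.4, room temperature. Enzyme at 10 nM with substrate in molar excess for pseudo-first-order conditions. Vmax and Km came from a nonlinear least-squares Michaelis-Menten fit.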

Klebsiella pneumoniae [26] = test: Selectivity index, Ratio of Kcat/Km for Klebsiella pneumoniae 1534 beta-lactamase KPC-2 T237S mutant to ratio of Kcat/Km for Klebsiella pneumoniae 1534 beta-lactamase KPC-2 by spectrophotometric analysis
Outline: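 Kinetics used purified enzymes in 10 mM PBS, pH 7.4, room temperature, with 10 nM enzyme and substrate in excess. Km and Vmax came from a Michaelis-Menten fit. kcat/Km of the variant was compared with wild type as ΔΔG = −RT ln of the kcat/Km ratio.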

Klebsiella pneumoniae [27] = test: Activity of Klebsiella pneumoniae 1534 beta-lactamase KPC-2 T237S mutant by spectrophotometric analysis; outline: as §2
Klebsiella pneumoniae [28] = test: Ratio of Kcat/Km for Klebsiella pneumoniae 1534 beta-lactamase KPC-2 T237A mutant by spectrophotometric analysis; outline: as §2
Klebsiella pneumoniae [29] = test: Activity of Klebsiella pneumoniae 1534 beta-lactamase KPC-2 T237A mutant by spectrophotometric analysis; outline: as §2
Klebsiella pneumoniae [30] = test: Ratio of Ki for Klebsiella pneumoniae 1534 beta-lactamase KPC-2 T237S mutant to Ki for Klebsiella pneumoniae wild type beta-lactamase KPC-2 by competitive assay
Outline: (§3)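 Direct competition assay at steady state with purified enzyme at 10 nM. Inhibitor was varied from 5 μM to 5 mM, with nitrocefin 100 μM final as reporter substrate. 1/v0 was plotted against [I], and Ki(observed) was taken as y-intercept divided by slope. This was corrected by 1 + [S]/Km(nitrocefin).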

[31] = Inhibition of Klebsiella pneumoniae 1534 beta-lactamase KPC-2 T237A mutant by competitive assay; outline: as §3
[32] = Inhibition of Klebsiella pneumoniae 1534 beta-lactamase KPC-2 T237S mutant by competitive assay; outline: as §3
Klebsiella pneumoniae [33] = test: Ratio of Ki for Klebsiella pneumoniae 1534 beta-lactamase KPC-2 T237A mutant to Ki for wild type Klebsiella pneumoniae beta-lactamase KPC-2 by competitive assay

SMILES | MIC (Escherichia coli [1]) [µg/mL] | MIC (Escherichia coli [2]) [µg/mL] | MIC (Escherichia coli [3]) [µg/mL] | MIC (Escherichia coli [4]) [µg/mL] | MIC (Escherichia coli [5]) [µg/mL] | MIC (Escherichia coli [6]) [µg/mL] | MIC (Escherichia coli [7]) [µg/mL] | MIC (Escherichia coli [8]) [µg/mL] | MIC (Escherichia coli [9]) [µg/mL] | MIC (Escherichia coli [10]) [µg/mL] | MIC (Escherichia coli [11]) [µg/mL] | MIC (Escherichia coli [12]) [µg/mL] | MIC (Escherichia coli [13]) [µg/mL] | MIC (Escherichia coli [14]) [µg/mL] | MIC (Escherichia coli [15]) [µg/mL] | MIC (Escherichia coli [16]) [µg/mL] | MIC (Klebsiella pneumoniae [17]) [µg/mL] | MIC (Escherichia coli [18]) [µg/mL] | MIC (Escherichia coli [21]) [µg/mL] | MIC (Escherichia coli [24]) [µg/mL] | further results
C[C@@H](O)[C@H]1C(=O)N2C(C(=O)O)=C(S[C@@H]3CN[C@H](C(=O)Nc4cccc(C(=O)O)c4)C3)[C@H](C)[C@H]12 | 0.06 (≈ 0.126 µM) | 0.06 (≈ 0.126 µM) | 0.06 (≈ 0.126 µM) | 0.5 (≈ 1.05 µM) | 0.06 (≈ 0.126 µM) | 0.06 (≈ 0.126 µM) | 0.06 (≈ 0.126 µM) | 0.06 (≈ 0.126 µM) | 0.06 (≈ 0.126 µM) | 0.06 (≈ 0.126 µM) | 0.06 (≈ 0.126 µM) | 0.06 (≈ 0.126 µM) | 0.25 (≈ 0.526 µM) | 0.06 (≈ 0.126 µM) | 0.06 (≈ 0.126 µM) | 0.06 (≈ 0.126 µM) | 8 (≈ 16.8 µM) | 0.06 (≈ 0.126 µM) | 2 (≈ 4.21 µM) | 0.06 (≈ 0.126 µM) | MIC (Escherichia coli [19]): 0.06 µg/mL (≈ 0.126 µM); MIC (Escherichia coli [20]): 0.06 µg/mL (≈ 0.126 µM); MIC (Escherichia coli [22]): 0.06 µg/mL (≈ 0.126 µM); MIC (Escherichia coli [23]): 0.06 µg/mL (≈ 0.126 µM)
C[C@@H](O)[C@H]1C(=O)N2C(C(=O)O)=C(S[C@@H]3CN[C@H](C(=O)N(C)C)C3)[C@H](C)[C@H]12 [MEROPENEM] | 0.06 (≈ 0.156 µM) | 0.06 (≈ 0.156 µM) | 0.06 (≈ 0.156 µM) | 0.5 (≈ 1.3 µM) | 0.06 (≈ 0.156 µM) | 0.06 (≈ 0.156 µM) | 0.06 (≈ 0.156 µM) | 0.06 (≈ 0.156 µM) | 0.06 (≈ 0.156 µM) | 0.06 (≈ 0.156 µM) | 0.06 (≈ 0.156 µM) | 0.06 (≈ 0.156 µM) | 0.25 (≈ 0.652 µM) | 0.06 (≈ 0.156 µM) | 0.06 (≈ 0.156 µM) | 0.06 (≈ 0.156 µM) | 4 (≈ 10.4 µM) | 0.06 (≈ 0.156 µM) | 2 (≈ 5.22 µM) | 0.06 (≈ 0.156 µM) | MIC (Escherichia coli [19]): 0.06 µg/mL (≈ 0.156 µM); MIC (Escherichia coli [20]): 0.06 µg/mL (≈ 0.156 µM); MIC (Escherichia coli [22]): 0.06 µg/mL (≈ 0.156 µM); MIC (Escherichia coli [23]): 0.06 µg/mL (≈ 0.156 µM)
C[C@@H](O)[C@H]1C(=O)N2C(C(=O)O)=C(SCCNC=N)C[C@H]12 [IMIPENEM ANHYDROUS] |  |  |  | 1 (≈ 3.34 µM) |  |  |  |  |  | 0.25 (≈ 0.835 µM) |  |  | 0.5 (≈ 1.67 µM) |  |  |  | 8 (≈ 26.7 µM) |  | 8 (≈ 26.7 µM) | 0.25 (≈ 0.835 µM) | kcat/Km (Klebsiella pneumoniae [25]): 1e+06 M⁻¹ s⁻¹; fold change (FC) (Klebsiella pneumoniae [26]): 2.7; Km (Klebsiella pneumoniae [27]): 21 µM; kcat (Klebsiella pneumoniae [27]): 21 s⁻¹; kcat/Km (Klebsiella pneumoniae [28]): 220000 M⁻¹ s⁻¹; Km (Klebsiella pneumoniae [29]): 31 µM; kcat (Klebsiella pneumoniae [29]): 6.8 s⁻¹
CC1(C)[C@H](C(=O)O)N2C(=O)C[C@H]2S1(=O)=O [SULBACTAM] |  |  |  |  |  |  |  |  |  |  |  |  |  |  |  |  |  |  |  |  | fold change (FC) (Klebsiella pneumoniae [30]): 1.7; Ki [31]: 703 µM; Ki [32]: 97 µM; fold change (FC) (Klebsiella pneumoniae [33]): 4.2
CC(=O)OCC1=C(C(=O)O)N2C(=O)[C@@H](NC(=O)Cc3cccs3)[C@H]2SC1 [CEPHALOTHIN] | 16 (≈ 40.4 µM) | 4 (≈ 10.1 µM) | 4 (≈ 10.1 µM) | 256 (≈ 646 µM) | 4 (≈ 10.1 µM) | 16 (≈ 40.4 µM) | 4 (≈ 10.1 µM) | 32 (≈ 80.7 µM) | 4 (≈ 10.1 µM) | 32 (≈ 80.7 µM) | 2 (≈ 5.04 µM) | 16 (≈ 40.4 µM) | 256 (≈ 646 µM) | 8 (≈ 20.2 µM) | 4 (≈ 10.1 µM) | 4 (≈ 10.1 µM) | 1020 (≈ 2580 µM) | 4 (≈ 10.1 µM) | 512 (≈ 1290 µM) | 4 (≈ 10.1 µM) | kcat/Km (Klebsiella pneumoniae [25]): 3.6e+06 M⁻¹ s⁻¹; fold change (FC) (Klebsiella pneumoniae [26]): 2.7; Km (Klebsiella pneumoniae [27]): 18 µM; kcat (Klebsiella pneumoniae [27]): 65 s⁻¹; kcat/Km (Klebsiella pneumoniae [28]): 900000 M⁻¹ s⁻¹; Km (Klebsiella pneumoniae [29]): 30 µM; kcat (Klebsiella pneumoniae [29]): 26 s⁻¹; MIC (Escherichia coli [19]): 4 µg/mL (≈ 10.1 µM); MIC (Escherichia coli [20]): 4 µg/mL (≈ 10.1 µM); MIC (Escherichia coli [22]): 16 µg/mL (≈ 40.4 µM); MIC (Escherichia coli [23]): 8 µg/mL (≈ 20.2 µM)

Source: ChEMBL document CHEMBL1629686, “Substrate selectivity and a novel role in inhibitor discrimination by residue 237 in the KPC-2 beta-lactamase” (Antimicrob Agents Chemother, 2010)
